Laboratory results: ChEMBL document CHEMBL1135546, “Dicaffeoyltartaric acid analogues inhibit human immunodeficiency virus type 1 (HIV-1) integrase and HIV-1 replication at nontoxic concentrations” (J Med Chem, 2002)

Experiments:
[1] = system: Human immunodeficiency virus 1; assay: Inhibition of HIV replication by 50%.; assay type: functional; conditions: read-out: ED50 (the source's name)
MT2 = assay: Inhibition of MT-2 cell growth by 5% or less over a 72 hr time period.; assay type: functional, Homo sapiens
Procedure, shortened: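 Compounds dissolved in water, 95% ethanol or ethanol/DMSO, diluted in growth medium, filter-sterilized, 2-fold serial dilutions in triplicate. MT-2 cells (2 × 10^5) exposed 72 h at 37 °C; viability by neutral red dye uptake. CT5 = 5% growth inhibition (within 1 SD of untreated controls), taken from linear part of dose-response curve; reported as greater than top concentration when not reachable.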

[2] = system: Human immunodeficiency virus 1; assay: Inhibition of 50% of the integrase-mediated catalysis of the V1/V2 substrate; assay type: functional
[3] = system: Human immunodeficiency virus 1; assay: Inhibition of 50% of the integrase-mediated catalysis of the Y-oligo substrate; assay type: functional
[4] = Therapeutic index (ratio of CT5 to ED50).; conditions: for selectivity ratio: read-out: TI
[5] = system: Human immunodeficiency virus 1; assay: Inhibition of 50% of the integrase-mediated catalysis of the V1/V2 substrate with 95% confidence interval; assay type: functional
[6] = system: Human immunodeficiency virus 1; assay: Inhibition of 50% of the integrase-mediated catalysis of the Y-oligo substrate with 95% confidence interval; assay type: functional

SMILES | EC50 ([1]; Human immunodeficiency virus 1) [µM] | CT5 (MT2) [µM] | IC50 [2] [µM] | IC50 [3] [µM] | selectivity ratio [4] | IC50 ([5]; Human immunodeficiency virus 1) [µM] | IC50 ([6]; Human immunodeficiency virus 1) [µM] | EC50 [1] [µM] | IC50 [5] [µM] | IC50 [6] [µM] | TI [4]
O=C(O)C(O)C(O)C(=O)O (stereo not drawn) | > 1000 | >1000 | > 25 | > 25 | < 1 |  |  |  |  |  | 
NC(=O)C(Cc1ccc(O)c(O)c1)C(Cc1ccc(O)c(O)c1)C(=O)O (stereo not drawn) | 49 | 123 |  |  | 2.5 | > 10 | 2.84 |  |  |  | 
CCCCCCCCCCNC(=O)C(Cc1ccc(O)c(O)c1)C(Cc1ccc(O)c(O)c1)C(=O)O (stereo not drawn) | > 37 | 34 |  |  | < 1 | > 10 | > 10 |  |  |  | 
O=C(/C=C\c1ccc(O)c(O)c1)NC(COC(=O)/C=C/c1ccc(O)c(O)c1)C(=O)O (stereo not drawn) |  | 39 |  |  | 16 | 0.33 | 0.12 | 2.5 |  |  | 
O=C(/C=C/c1ccc(O)c(O)c1)NCC(OC(=O)/C=C\c1ccc(O)c(O)c1)C(=O)O (stereo not drawn) | 2 | 175 |  |  | 88 | 0.37 | 0.19 |  |  |  | 
O=C(OC(C(=O)O)C(OC(=O)c1ccsc1)C(=O)O)c1ccsc1 (stereo not drawn) | > 95 | 100 | > 10 | > 10 | < 1 |  |  |  |  |  | 
CC(CCC(=O)O)C1CC[C@H]2[C@@H]3CCC4C[C@H](OC(=O)/C=C/c5ccc(O)c(O)c5)CC[C@]4(C)[C@H]3C[C@H](OC(=O)/C=C/c3ccc(O)c(O)c3)[C@]12C (stereo partly drawn) | > 17 | 6.4 |  |  | < 1 |  | 1.97 |  |  |  | 
CC(CCC(=O)O)C1CC[C@H]2[C@@H]3[C@H](OC(=O)/C=C/c4ccc(O)c(O)c4)CC4C[C@H](OC(=O)/C=C/c5ccc(O)c(O)c5)CC[C@]4(C)[C@H]3C[C@H](OC(=O)/C=C/c3ccc(O)c(O)c3)[C@]12C (stereo partly drawn) | > 140 | 11.4 |  |  | < 1 | 0.97 | 0.75 |  |  |  | 
O=C(OC(C(=O)O)C(OC(=O)c1cccs1)C(=O)O)c1cccs1 (stereo not drawn) | > 190 | >190 | > 10 | > 10 | < 1 |  |  |  |  |  | 
CC(=O)Oc1ccc(/C=C/C(=O)OC(C(=O)O)C(OC(=O)/C=C/c2ccc(OC(C)=O)c(OC(C)=O)c2)C(=O)O)cc1OC(C)=O (stereo not drawn) | 4 | 18.6 |  |  | 4.5 | > 10 | 15.7 |  |  |  | 
CCN(CC)C(=O)C(Cc1ccc(O)c(O)c1)C(Cc1ccc(O)c(O)c1)C(=O)O (stereo not drawn) | 186 | 93 |  |  | 0.5 | > 10 | 5.27 |  |  |  | 
O=C(O)C(=C\c1ccc(O)c(O)c1)/C(=C/c1ccc(O)c(O)c1)C(=O)O | 4.4 | 55 |  |  | 12 | 0.83 | 2.19 |  |  |  | 
O=C(/C=C\c1ccc(O)c(O)c1)NC(CNC(=O)/C=C/c1ccc(O)c(O)c1)C(=O)O (stereo not drawn) | 35 | 35 |  |  | 1 | 0.83 | 0.57 |  |  |  | 
O=C(/C=C/c1ccc(O)c(O)c1)Nc1cc(NC(=O)/C=C/c2ccc(O)c(O)c2)cc(C(=O)O)c1 | 4.6 | 47 |  |  | 10 |  | 0.73 |  |  |  | 
O=C(O)C(Cc1ccc(O)c(O)c1)C(Cc1ccc(O)c(O)c1)C(=O)O (stereo in doubt; 23b) |  | 76 |  |  |  |  |  | 12.6 | 0.23 | 4.32 | 6
O=C(O)C(Cc1ccc(O)c(O)c1)C(Cc1ccc(O)c(O)c1)C(=O)O (stereo in doubt; 24b) |  | 71 |  |  |  | 0.44 | 2.78 | 1.9 |  |  | 37
